Shown is part of a subset that was picked to be rich in hits.
p-CIP stab down = compounds decreasing mouse p/CIP protein stability; Q05BA5; F442A p/CIP-EGFP cells, EGFP fluorescence, 16 h; decrease of EGFP signal, % at 10 µM; actives 0.01% (n = 290,000);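 active means EGFP signal decrease of at least 30% at 10 µM or well 3 SD below plate mean, unless failing retest; inactive means the rest, including hits failing retest or dose response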
Target sequence (Q05BA5 1-1403): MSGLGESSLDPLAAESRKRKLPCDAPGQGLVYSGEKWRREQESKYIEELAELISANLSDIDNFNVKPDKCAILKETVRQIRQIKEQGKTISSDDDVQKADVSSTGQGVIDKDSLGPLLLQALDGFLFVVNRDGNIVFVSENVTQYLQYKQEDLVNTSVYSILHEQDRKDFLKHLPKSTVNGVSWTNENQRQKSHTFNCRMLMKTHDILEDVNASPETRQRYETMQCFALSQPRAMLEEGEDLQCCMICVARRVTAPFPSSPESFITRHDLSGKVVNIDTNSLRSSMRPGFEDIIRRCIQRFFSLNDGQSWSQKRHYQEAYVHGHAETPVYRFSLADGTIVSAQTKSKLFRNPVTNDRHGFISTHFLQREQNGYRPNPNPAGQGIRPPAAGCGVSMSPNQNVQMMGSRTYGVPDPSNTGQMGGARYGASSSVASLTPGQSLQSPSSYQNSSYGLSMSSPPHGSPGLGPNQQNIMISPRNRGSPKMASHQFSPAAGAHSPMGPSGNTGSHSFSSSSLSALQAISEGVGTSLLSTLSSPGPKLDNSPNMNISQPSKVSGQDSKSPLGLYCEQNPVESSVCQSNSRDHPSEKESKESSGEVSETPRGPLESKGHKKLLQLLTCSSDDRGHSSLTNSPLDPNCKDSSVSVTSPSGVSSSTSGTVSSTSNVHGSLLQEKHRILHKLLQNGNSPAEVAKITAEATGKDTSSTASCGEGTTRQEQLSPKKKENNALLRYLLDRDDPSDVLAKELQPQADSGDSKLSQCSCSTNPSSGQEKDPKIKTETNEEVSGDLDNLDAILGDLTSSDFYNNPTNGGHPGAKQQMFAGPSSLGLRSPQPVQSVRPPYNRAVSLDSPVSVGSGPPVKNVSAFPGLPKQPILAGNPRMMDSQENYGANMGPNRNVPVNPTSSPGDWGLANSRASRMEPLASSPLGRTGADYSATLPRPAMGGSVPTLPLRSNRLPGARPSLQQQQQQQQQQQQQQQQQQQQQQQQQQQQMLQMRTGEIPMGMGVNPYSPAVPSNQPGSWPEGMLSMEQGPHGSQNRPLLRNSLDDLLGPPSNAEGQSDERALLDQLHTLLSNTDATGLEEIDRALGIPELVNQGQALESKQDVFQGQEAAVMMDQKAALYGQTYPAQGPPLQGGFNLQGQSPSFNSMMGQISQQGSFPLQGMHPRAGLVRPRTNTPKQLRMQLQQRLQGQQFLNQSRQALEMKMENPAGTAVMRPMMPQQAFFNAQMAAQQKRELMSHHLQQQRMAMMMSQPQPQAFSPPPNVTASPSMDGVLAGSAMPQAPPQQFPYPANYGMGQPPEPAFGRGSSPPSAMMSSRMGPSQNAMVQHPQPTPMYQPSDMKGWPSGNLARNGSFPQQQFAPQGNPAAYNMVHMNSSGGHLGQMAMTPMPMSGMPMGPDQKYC
CHOP UPR activ = activators of apoptotic arm of unfolded protein response (CHOP). CHO-CHOP luciferase reporter, UPR activation, luminescence; percent of tunicamycin response over DMSO baseline. activation, % at 10 µM. actives 0.34% (n = 330,000);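 active means at 10 µM dose, activation of 40% or more, normalized to positive control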;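 further: 100% = tunicamycin at 10 µg/mL and 0% = DMSO alone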
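System: CHO-CHOP luciferase reporter cell line | Buffer or medium: F12 medium containing 10% fetal bovine serum | Doses: One dose, 10 µM in 0.5% DMSO | Times: 6 h compound exposure at 37 °C after overnight seeding | Signal: Luciferase luminescence | Read-out: % activation vs tunicamycin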
Dynein cargo inh = dynein cargo transport inhibition; 3617.4 mouse cells, GR-EGFP nuclear translocation imaging; test concentration mostly 20 µM; stimulated with dexamethasone, 1 µM; stronger effect = lower value; AID 1381; actives 0.47% (n = 220,000); z-score, hits read low;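 active means plate z-score of nuclear minus cytoplasmic receptor signal below a set negative limit, without overly bright fluorescence or cell loss, cut at about -3.5 in these data, passing the limit was not always enough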;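 further: z-score of nuclear minus cytoplasmic ring GR-EGFP intensity difference per well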
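medium = tetracycline-free induction medium containing charcoal-stripped FBS | also added = 1.0 µM final dexamethasone stimulus | schedule = 48 h induction, 1 h compound, 30 min dex at 37 °C | technique = fixed, Hoechst-stained cells imaged at 10x for EGFP | measure = GR-EGFP nuclear translocation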
Beta2AR agonist = agonists of human beta-2 adrenergic receptor inducing internalization | P07550 | Am2.2-beta2AR cells, FAP receptor internalization, flow cytometry | response, % (no concentration beside the values) | actives 0.43% (n = 340,000);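 active means response above a set limit, near 3 SD of response in nonfluorescent compounds, cut at about 42% in these data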
CHOP inhibitor = blocks CHOP induction under ER stress | CHO-K1 CHOP-promoter luciferase, tunicamycin-induced, 15-18 h | inhibition, % at 10 µM | actives 3.8% (n = 220,000) | AID 2732;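 active means compounds that reduced the stress-induced luciferase reporter signal by more than about 70% of percent inhibition, limit read from the data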;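 further: 0% = tunicamycin plus vehicle and 100% = wells without tunicamycin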
XBP1 UPR activ = activators of adaptive arm of unfolded protein response (XBP1) | actives 0.33% (n = 330,000) | CHO-XBP1 luciferase reporter, IRE1-XBP1 UPR activation, luminescence; percent of tunicamycin response, DMSO as zero | AID 463104 | activation, % at 20 µM;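 active means versus positive control, 20 µM dose yields 30% or more activation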;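 further: 100% = tunicamycin at 10 µg/mL and 0% = DMSO only wells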
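Material: CHO cell line with stable XBP1 luciferase reporter; buffer or medium: F12 medium containing 10% fetal bovine serum; compound: single point, 20 µM final compound, 1% DMSO; incubation: 6 h treatment, 37 °C; measured by: glow luminescence from Steady-Glo reagent; evaluation: activation, % of tunicamycin; control set: tunicamycin high, DMSO low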
Numbers without * were called inactive; · = no result shown.

SMILES | p-CIP stab down | CHOP UPR activ | Dynein cargo inh | Beta2AR agonist | CHOP inhibitor | XBP1 UPR activ
O=S1OC(c2ccccc2)c2cc(Cl)ccc21 (stereo unspecified) | · | -1 | · | 4 | · | 0
Cc1ncc([N+](=O)[O-])n1S(=O)(=O)c1cc(Cl)ccc1Cl | -10 | 2 | · | 0 | · | 0
CC(=O)N(C(C)=O)C1=C(C#N)C2(CCCCC2)Cc2ccccc21 | -2 | 1 | -0.22 | 6 | 32 | 0
CCOC(=O)c1cn(CC(=O)Nc2cccc(Cl)c2C)nn1 | 3 | 0 | -0.22 | 4 | 18 | -1
Cc1nc(C2CCC3C4CCC5=CC(=O)CC[C@]5(C)C4CC[C@]23C)cs1 (stereo partly specified) | -6 | 7 | -1.1 | · | 76* | 4
CSc1ncccc1C(=O)Nc1nc2c(C)cccc2s1 | -5 | 3 | -0.24 | 7 | 86* | 1
CCCCn1c(N)c(N(CC(C)C)C(=O)C2CC(=O)N(c3ccc(CC)cc3)C2)c(=O)[nH]c1=O (stereo unspecified) | · | 0 | · | 0 | · | 1
CN1CCN(Cc2nc3ccccc3c(=O)n2Cc2nc(-c3ccc4ccccc4c3)cs2)CC1 | -2 | · | 1.3 | 3 | 88* | ·
S=C(NCc1ccco1)N1CCN(C(c2ccccc2)c2ccccc2)CC1 | 3 | -2 | -0.48 | 1 | 72* | -2
O=C(NCc1ccccn1)c1cc(Cl)ccc1OCc1ccccc1 | 6 | 0 | · | 4 | · | 2
O=C(Nc1ccc(NC(=O)c2cc3ccccc3o2)cc1)c1ccc2c(c1)OCCO2 | 2 | -2 | -0.42 | 1 | 72* | 1
O=S(Cc1ccccc1)CC(O)(c1ccc(Cl)cc1)c1ccc(Cl)cc1 (stereo unspecified) | -4 | 0 | 0.36 | 5 | 85* | 0
C/C(=N\OCc1ccc(C#N)cc1)c1ccccc1 | -33 | 5 | -0.26 | 0 | 11 | 0
O=C1C=CC(=O)c2c(O)c(N3CCN(CCO)CC3)c(Cl)c(O)c21 | · | · | · | 100* | · | ·
CC(C)Cc1n[nH]c(=O)[nH]1 | 1 | 0 | -1.5 | -7 | 83* | -1
Cc1ccc2c(c1)c(C)c(C)n2CC(O)Cn1nc(C)c(Br)c1C (stereo unspecified) | -1 | -1 | 0.82 | 6 | 86* | -1
C=CCNc1nc(S(=O)Cc2ccc(C)cc2)nc2c1CCCC2 (stereo unspecified) | -18 | 0 | 0.13 | 53* | -6 | -2
O=C(Nc1ccc(F)c(Cl)c1)C1CC(=O)n2c(nc3ccccc32)N1 (stereo unspecified) | -29 | -2 | 0.083 | -8 | 76* | 0
Cc1cccc(C)c1NC(=O)C1CSC2(C)CCC(=O)N12 (stereo unspecified) | · | 1 | · | 4 | · | -2
Cc1cc(S(=O)(=O)NC(C)c2nnc3ccccn23)ccc1Br (stereo unspecified) | · | 0 | · | 9 | · | 2
Cn1c(COc2ccccc2Br)nc2ccccc21 | 4 | 8 | · | -12 | · | -1
Fc1ccc(N=c2ssnc2Cl)c(F)c1 | 6 | 2 | -2.9 | 3 | 82* | -4
COC(=O)Cn1c(=NC(=O)c2ccc(Cl)s2)sc2cc(C)ccc21 | -8 | 7 | 0.92 | 4 | -10 | 2
CCOc1ccc(NC(=O)c2cc3ccccc3cc2OC)cc1 | -5 | 2 | · | 2 | · | 1
NC(=O)[C@@H]1CCCN1C(=O)c1ccc2nc(Cc3cccc(Cl)c3)oc2c1 | 7 | -1 | · | -2 | · | -2
SMILES | p-CIP stab down | CHOP UPR activ | Dynein cargo inh | Beta2AR agonist | CHOP inhibitor | XBP1 UPR activ
CS(=O)(=O)N1CCN(c2ccc(NC(=O)c3ccc([N+](=O)[O-])o3)cc2)CC1 | -15 | · | -1.3 | 11 | 56 | ·
COc1ccc2c(c1)CC/C(=C\Nc1ccc3c(c1)OCO3)C2=O | -23 | 3 | -0.22 | 15 | -10 | 1
CCCCNc1c(-c2ccc(OC)c(SC3CCCCC3)c2)nc2ccc(C)cn12 | · | -9 | · | 76* | · | -10
O=C1N=c2ccccc2=C1c1c(O)n(-c2cccc(F)c2)[nH]c1=O | 7 | · | -0.16 | 7 | 73* | ·
Cc1cc(NC(=O)/C(C#N)=C/c2ccco2)n(-c2ccccc2)n1 | -9 | -2 | -0.57 | -13 | 14 | 1
Cc1cccn2c(=O)c3cc(C(N)=S)c(=N)n(CCCOC(C)C)c3nc12 | -20 | 3 | -0.99 | 71* | 1 | 2
O=C(C1CCC(CNS(=O)(=O)c2cccc3nsnc23)CC1)N1CC=C(c2ccccc2)CC1 (stereo unspecified) | -5 | 2 | -0.41 | 7 | 72* | -3
CCOC(=O)C1=C(c2ccccc2)OC(N)=C(C#N)C1c1ccc(Cl)s1 (stereo unspecified) | -15 | 3 | 0.18 | -1 | 78* | 2
CSc1nc2c(c(-c3ccc(O)cc3)c1C#N)CCC2 | -1 | -4 | 1.6 | 7 | 86* | 3
Cc1cccc(NC(=O)c2sc3nc(N)c(C#N)cc3c2N)c1 | -5 | · | -0.52 | -2 | -9 | ·
Cn1c(C2CCCCC2)nc2c1c(=O)[nH]c(=O)n2Cc1ccccc1 | -16 | -1 | 0.95 | 7 | 72* | 2
[O-][n+]1onc2c1CCc1c-2nn(-c2ccccc2Cl)[n+]1[O-] | 6 | -3 | -2.2 | -1 | 96* | -9
CCOC(=O)c1c(NC(=O)COC(=O)Cn2c(C)nc3ccccc32)sc2c1CCCC2 | 6 | -2 | -0.42 | 3 | 74* | -4
COc1ccc(Nc2ncccc2C(=O)NCc2ccccc2)cc1 | -7 | -2 | 0.18 | -1 | 17 | 0
CC(NC(=O)Nc1nnc(C(F)(F)F)s1)(C(F)(F)F)C(F)(F)F | 4 | 8 | -0.68 | 21 | 89* | 0
O=C(Nc1c(C(=O)N2CCOCC2)cnn1-c1ccccc1Cl)c1ccco1 | -2 | 2 | -0.66 | 0 | 5 | -1
CN1CCN(c2ccccc2NC(=O)c2ccc(-c3cccc(Cl)c3)o2)CC1 | -3 | 0 | · | 14 | · | 5
Cc1ccc2c(c1)N(CC(=O)NC(C)CCc1ccccc1)C(=O)c1cccnc1O2 (stereo unspecified) | -2 | -2 | · | -5 | · | -5
COc1cc(/C=N/NC(=O)c2ccc(COc3cc(C)ccc3C(C)C)cc2)cc(OC)c1O | -15 | -1 | 0.66 | -6 | 3 | -3
C/C(CCc1oc2ccc(Cl)cc2c1-c1ccc(C)o1)=N\O | 11 | 3 | -0.9 | 4 | 75* | -1
Cn1c(=O)c([N+](=O)[O-])c(-n2cnc3ccccc32)c2ccccc21 | -6 | 21 | -3.3 | 11 | 74* | 8
CCCCNC(=S)NNc1c(Cl)cc(Cl)cc1Cl | -17 | 0 | 0.72 | -7 | 82* | 2

Assay outcomes: PubChem, several laboratories
